TbHK1 inh = Trypanosoma brucei hexokinase 1 inhibitors, primary screen, biochemical, G6PDH-coupled NADH absorbance, MLSCN library | hexokinase 1 [Trypanosoma brucei] | recombinant TbHK1, G6PDH-coupled NADH A340 | inhibition, % at 10 µM | actives 0.11% (n = 220,000);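 active = inhibition of 50% or more in the single-dose primary screen; inactive = inhibition below 50%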
HSP90 inh = HSP90 inhibitors, primary screen, cell lysate, luminescence; Rabbit reticulocyte lysate, luciferase refolding luminescence, 3 h; inhibition, % at 5.6 µM; actives 0.91% (n = 290,000); AID 1789, 2009;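 active = inhibition above the screen-wide mean plus 3 SD, computed separately per campaign, cut at about 16% in these data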;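 also: 0% = DMSO wells and 100% = 60 µM geldanamycin wells; inhibitors lower the luminescence because luciferase stays unfolded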
HSF-1 act = HSF-1 activators, primary screen, NIH3T3-HGL cells, MG132 stress, luminescence, single point; actives 1.7% (n = 300,000); NIH3T3-HGL HSF-1 luciferase reporter, 8 h; 100% = twice DMSO control signal; activation, % at 9 µM;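 active = mean replicate activation of at least 50% with a set share of replicates each reaching 50%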;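 also: 0% = median of the neutral control wells and 100% = twice that signal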
HKDC1 inhibitor = HKDC1 hexokinase inhibitors, primary screen, biochemical, fluorescence, uHTS; inhibition, % at 20 µM; Q2TB90; recombinant HKDC1, G6PDH/diaphorase resazurin coupled fluorescence; actives 0.16% (n = 340,000);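 active = inhibition above about 35% when tested at 20 µM, limit read from the data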;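 also: plate controls were DMSO wells with enzyme for no effect and DMSO wells lacking enzyme for full effect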
Target sequence (Q2TB90 whole entry, looked up): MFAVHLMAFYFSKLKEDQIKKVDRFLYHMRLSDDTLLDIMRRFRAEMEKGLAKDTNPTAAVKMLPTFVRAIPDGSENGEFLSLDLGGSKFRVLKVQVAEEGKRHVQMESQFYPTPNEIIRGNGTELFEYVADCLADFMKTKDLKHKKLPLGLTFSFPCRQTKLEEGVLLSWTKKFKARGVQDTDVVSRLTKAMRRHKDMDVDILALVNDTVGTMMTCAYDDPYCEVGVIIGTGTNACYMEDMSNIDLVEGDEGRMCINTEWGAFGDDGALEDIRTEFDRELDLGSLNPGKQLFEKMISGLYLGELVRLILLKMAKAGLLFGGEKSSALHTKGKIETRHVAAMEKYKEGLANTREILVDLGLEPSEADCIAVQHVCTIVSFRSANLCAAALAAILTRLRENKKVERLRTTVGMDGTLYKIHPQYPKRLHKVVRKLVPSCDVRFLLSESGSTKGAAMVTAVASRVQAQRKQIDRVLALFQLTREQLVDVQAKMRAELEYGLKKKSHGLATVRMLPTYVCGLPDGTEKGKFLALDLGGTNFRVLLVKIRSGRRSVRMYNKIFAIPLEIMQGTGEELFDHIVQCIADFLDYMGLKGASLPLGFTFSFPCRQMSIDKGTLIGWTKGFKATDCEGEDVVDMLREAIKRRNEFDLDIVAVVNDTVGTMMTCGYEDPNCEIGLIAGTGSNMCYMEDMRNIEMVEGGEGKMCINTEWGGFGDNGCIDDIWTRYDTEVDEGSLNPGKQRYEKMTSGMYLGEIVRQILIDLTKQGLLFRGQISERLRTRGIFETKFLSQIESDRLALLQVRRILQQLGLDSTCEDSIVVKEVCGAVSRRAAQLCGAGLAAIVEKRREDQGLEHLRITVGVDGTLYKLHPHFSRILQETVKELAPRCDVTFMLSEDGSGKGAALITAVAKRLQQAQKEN
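Incubation: 90 min at room temperature in dark / Material: recombinant HKDC1 (HK5) hexokinase enzyme, produced in-house / Quantity: enzyme 5 µg/mL final / Compound: one dose of 20 µM, 1% DMSO / Reagent: glucose and ATP substrates / Buffer or medium: Tris pH 8.0 buffer with MgCl2, Tween-20, BSA, BME / Technique: resorufin fluorescence at 613 nm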
HSF1 inh = HSF1 inhibitors in luciferase reporter cells, primary screen, cell-based, NIH3T3, luminescence | NIH3T3-HGL HSE-luciferase, MG132-induced, luminescence 8 h; stronger effect = lower value | activity change, negative = inhibition, % at 7.5 µM (by protocol) | actives 0.77% (n = 300,000);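 active = more than half of replicate wells show activity change below -50%, luminescence cut by over half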;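 also: luciferase reports HSF-1 transcriptional activity via heat shock element; 0% = median of DMSO wells and -100% = zero luminescence signal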
Hsp70 act = Hsp70 transcriptional activators, primary screen, cell-based, HeLa, Hsp70 promoter luciferase, luminescence, 10 µM | HeLa Hsp70 promoter luciferase reporter; scaled: vehicle 0, proteasome-inhibitor control 100% | activation, % at 10 µM | actives 0.04% (n = 200,000) | AID 1203, 2008;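 active = activation above the mean across all tested compounds plus 3 SD, cutoff set per campaign, cut at about 5.5% in these data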;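 also: 100% = MG132 at 30 µM as the positive control and 0% = DMSO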
Active calls of the source: *; / = no result given. An excerpt weighted towards active compounds, which were near 3.1% of everything screened.

SMILES	TbHK1 inh	HSP90 inh	HSF-1 act	HKDC1 inhibitor	HSF1 inh	Hsp70 act
CCOc1cc(/C=N/NC(=O)c2ccc(-c3csc(Nc4ccc(C)cc4)n3)cc2)ccc1OCC(=O)O	-18	1	/	6	/	0
COc1cc2[nH]c(=S)n(Cc3ccco3)c(=O)c2cc1OC	-22	1	140*	-3	77	0
COc1ccc(C2=NN(Cc3ccccc3)C3C(=O)NC(=O)C23)cc1 (centres undefined)	3	1	12	0	2	0
CCCC1CCc2c(sc(NC(=O)c3cccs3)c2C(N)=O)C1 (centres undefined)	-8	2	61*	-1	31	0
COc1ccccc1OCC(=O)Nc1ccc(-c2nnc(-c3ccco3)o2)cc1	-21	-2	24	-5	9	0
O=S(=O)(c1ccc(-c2nc3ccccc3s2)cc1)N1CCCC1	-24	9	18	-12	14	0
COC(=O)C[C@](O)(CCCC(C)(C)O)C(=O)O[C@@H]1C(OC)=C[C@]23CCCN2CCc2cc4c(cc2[C@H]13)OCO4	/	/	-76	/	-73*	/
COc1ccc(C(C#N)=C2C=CC(=NO)C=C2)cc1	-17	13	168*	12	118	/
Cc1nnc(N/N=C/c2ccc([N+](=O)[O-])cc2)n1N	-25	0	39	9	20	0
NNC(=O)c1nn(-c2ccccc2)cc1O	-10	-4	-56	/	-56*	0
CC(=O)Nc1ccc(N/C=C/C(=O)c2ccccc2)cc1	/	0	10	0	2	/
CCC1CCC(NC(=O)Nc2cccc(OC)c2)CC1 (centres undefined)	0	2	62*	-10	25	0
O=C(CN(CC1CCCO1)S(=O)(=O)c1ccc(S(=O)(=O)NC2CC2)cc1)Nc1ccccc1 (centres undefined)	4	2	115*	-5	61	0
CSc1nc(N(CCO)CCO)c2sc3nc(-c4ccco4)c4c(c3c2n1)CCC4	5	2	24	37*	6	0
Fc1ccc(-c2nc3nc4ccccc4nc3n2Cc2ccco2)cc1	-19	17*	36	-1	23	0
O=C(CCl)N1N=C(c2cccs2)CC1c1ccco1 (centres undefined)	-14	2	-95	10	-94*	0
CC(C(=O)NN=C(c1ccccc1)c1ccccc1)N1CCCC1 (centres undefined)	-1	0	55*	-5	17	0
Cc1cc(C)n2nc(C(=O)OCC(=O)Nc3cc(S(=O)(=O)N4CCOCC4)ccc3Cl)nc2n1	/	/	/	0	/	/
C#CCOc1ccc(C2C3=C(CC(C)(C)CC3=O)N(CC(=O)O)C3=C2C(=O)CC(C)(C)C3)cc1OC	/	2	60*	-4	31	/
Cc1ccc(COc2ccc(Br)cc2/C=N/O)cc1	-1	-2	94*	3	74	0
CCCCS/C(N)=N/N=C/c1ccccc1O	-39	-7	87*	-5	26	0
COc1cccc(/C=N/NC(=O)c2cccc(N3CCCC3=O)c2)c1	/	0	35	1	14	/
Cc1[nH]n(-c2ccccc2)c(=O)c1C=NCCc1ccccc1	-1	1	90*	-4	44	0
Cc1ccc(Nc2c(-c3ccc(C)o3)nc3ncccn23)cc1	-24	-1	-15	0	3	/
C=CCOc1cccc(C(=O)/C=C2/C(=O)Nc3ccccc32)c1	/	2	236*	12	158	/
SMILES	TbHK1 inh	HSP90 inh	HSF-1 act	HKDC1 inhibitor	HSF1 inh	Hsp70 act
CCCOc1ccc(/C=N/Nc2ccccc2[N+](=O)[O-])c(O)c1	-11	3	-75	-4	-69*	0
NNC(=S)Nc1c(F)cc(F)cc1Br	29	1	-2	4	3	/
CC(c1ccc(F)cc1)n1c(Cn2ncc3ccccc3c2=O)n[nH]c1=S (centres undefined)	5	0	66*	0	35	0
O=C(Nc1nc2ccccc2[nH]1)c1cccc(Cl)c1	/	-2	42	-4	29	/
N/C(=N\OC(=O)c1ccc(Cl)cc1Cl)c1ccc(Cl)cc1	2	9	-73	-5	-72*	0
Cn1cnc([N+](=O)[O-])c1S(=O)(=O)Oc1ccccc1	/	/	/	3	/	/
COc1ccc(C(=O)/C=C/c2ccccc2)c(OC)c1	-22	1	62*	5	34	0
O=S(=O)(c1ccc(S(=O)(=O)N2CCC(O)CC2)cc1)N1CCCC1	/	-4	-6	-4	-9	/
CCCCn1c(=O)[nH]c(=O)c2c1nc(Cn1ncc(Cl)c(Cl)c1=O)n2CCC	/	4	-93	11	-93*	/
O=C1NC(=O)C(Cc2ccc(O)cc2)N1 (centres undefined)	/	/	/	-4	/	/
CC(=O)N1CCc2cc(S(=O)(=O)NC(Cc3ccccc3)C(=O)NC3CCCCCC3)ccc21 (centres undefined)	-5	3	54*	-9	15	0
CCOc1cc(N2CCOCC2)c(OCC)cc1NC(=O)c1cnccn1	/	/	/	3	/	/
COc1ccc2c(COC(=O)c3n[nH]c4ccccc34)cc(=O)oc2c1	-33	0	63*	8	49	0
CC(C)(C)OC(=O)NCCCC1=CC2=CC(=O)C(C)(OC(=O)C3CCCC3)C(=O)C2=CO1 (centres undefined)	/	/	-16	/	-1	/
COC(=O)c1c(C)[nH]c(C(=O)COC(=O)Cn2cc(C(F)(F)F)ccc2=O)c1C	/	/	/	-1	/	/
COC(=O)CCN1CCC2CC1c1cc(Cl)ccc12 (centres undefined)	/	/	/	-4	/	/
COc1ccc2cc3cc(C(=O)NCCN4CCc5ccccc5C4)oc3nc2c1	-37	-3	8	8	2	0
COc1ccc2oc(=O)c(C(=O)N3CCN(c4ccccc4)CC3)cc2c1	-9	-1	82*	-7	44	1
O=Cc1ccc(-c2cccc(C(=O)O)c2)o1	-31	-2	-17	-7	7	0
Cc1ccc(C(=O)/C=C/c2ccc(Br)cc2)o1	-2	0	6	18	5	0
COc1cccc(-n2nnc3c(=O)n(Cc4ccccc4Cl)cnc32)c1	1	7	-62	-1	-58*	0
Cn1cc(S(=O)(=O)Nc2ccc3c(c2)OCCO3)cn1	-5	3	-67	-11	-62*	0
CCOc1ccc(NC(=O)C(C)Sc2nnnn2C)cc1 (centres undefined)	1	2	-3	-8	-4	0
